Results on eight compounds are retold here after ChEMBL document CHEMBL3414486, “Synthesis of heterocycle-modified betulinic acid derivatives as antitumor agents” (Eur J Med Chem, 2015).

Experiment [1] can be described thus: Cytotoxicity against human HCT116 cells assessed as growth inhibition after 96 hrs by SRB assay. It counts as functional, cell-based. Particulars: HCT-116, 96 h. In outline:
(§1)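 SRB viability assay. Cells are seeded for 24 h, then exposed for 96 h to a concentration series from 20 mM DMSO stocks, with a DMSO control. Cells are fixed in 50% TCA (2 h, 4 °C), stained with 0.4% SRB for 10 min and washed with 1% acetic acid. Bound dye is dissolved in 10 mM Tris base and read at 515 nm. IC50 is averaged from at least 3 independent experiments. SI is IC50 in HAF divided by IC50 in the cancer line.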

In another experiment the test system is HT-29. The experiment is described as follows: Cytotoxicity against human HT-29 cells assessed as growth inhibition after 96 hrs by SRB assay. The class given is functional, cell-based. Particulars: HT-29, 96 h. In outline:
as §1
In general terms: The SRB assay estimates cell density from bound dye.

Experiment [2] in a line: Cytotoxicity against human PC3 cells assessed as growth inhibition after 96 hrs by SRB assay. It counts as functional, cell-based. As to conditions: PC-3, 96 h. In outline:
as §1

The next experiment has as its system DU-145. The experiment is described as follows: Cytotoxicity against human DU145 cells assessed as growth inhibition after 96 hrs by SRB assay. It counts as functional, cell-based. Particulars: DU-145, 96 h. A digest of the protocol: as §1
Another experiment deals with MDA-MB-231. Nature of the experiment: Cytotoxicity against human MDA-MB-231 cells assessed as growth inhibition after 96 hrs by SRB assay. The class given is functional, cell-based. Particulars: MDA-MB-231, 96 h. A digest of the protocol:
as §1

Another experiment concerns 4T1. Nature of the experiment: Cytotoxicity against mouse 4T1 cells assessed as growth inhibition after 96 hrs by SRB assay. As to conditions: 4T1, 96 h. The class given is functional, cell-based. In outline:
as §1

For a further experiment, the system named is T47D. The experiment is described as follows: Cytotoxicity against human T47D cells assessed as growth inhibition after 96 hrs by SRB assay. The class given is functional, cell-based. A digest of the protocol: as §1
Another experiment has as its system MCF7. Nature of the experiment: Cytotoxicity against human MCF7 cells assessed as growth inhibition after 96 hrs by SRB assay. It counts as functional, cell-based. Particulars: MCF7, 96 h. A digest of the protocol: as §1
Experiment [3] is described as follows: Cytotoxicity against human MCF7/ADR cells assessed as growth inhibition after 96 hrs by SRB assay. As to conditions: NCI/ADR-RES. The class given is functional, cell-based. A digest of the protocol: as §1
Experiment [4] can be described thus: Cytotoxicity against HAF assessed as growth inhibition after 96 hrs by SRB assay. As to conditions: Homo sapiens. In outline: as §1

One may read the IC50 as the concentration needed to halve the response being measured. For `C=C(C)[C@@H]1CC[C@]2(C(=O)O)CC[C@]3(C)[C@H](CC[C@@H]4[C@@]5(C)CC[C@H](NC(=O)c6ccncc6)C(C)(C)[C@@H]5CC[C@]43C)[C@@H]12`, the half-maximal inhibitory concentration (IC50) (in [1]; with HT-29; in experiment [2]; in the experiment with DU-145; with MDA-MB-231; with 4T1) was above 25 µM each time. For the same compound, the IC50 in the experiment on T47D and in the experiment with MCF7 was above 25 µM each time.
As to `C=C(C)[C@@H]1CC[C@]2(C(=O)O)CC[C@]3(C)[C@H](CC[C@@H]4[C@@]5(C)CC[C@H](NC(=O)c6cccnc6Cl)C(C)(C)[C@@H]5CC[C@]43C)[C@@H]12`, the IC50 in experiment [1] was above 25 µM; in the experiment with HT-29, above 25 µM; in experiment [2], above 25 µM; in the experiment with DU-145, above 25 µM; in the experiment with MDA-MB-231 it was above 25 µM; in the experiment with 4T1 it was 16.1 µM. For the same compound, the values for the IC50 in the experiment with T47D and with MCF7 were 17.7 µM and above 25 µM, respectively.
With `C=C(C)[C@@H]1CC[C@]2(C(=O)O)CC[C@]3(C)[C@H](CC[C@@H]4[C@@]5(C)CC[C@H](NC(=O)C6CCCCN6)C(C)(C)[C@@H]5CC[C@]43C)[C@@H]12` (stereo partly drawn), the IC50 in [1] was 11.4 µM; in the experiment with HT-29, 20.1 µM; in experiment [2] it was above 25 µM; with DU-145, 7.31 µM; in the experiment with MDA-MB-231, 10.6 µM; with 4T1, 7.87 µM. Also, the results for the IC50 in the experiment on T47D and with MCF7 were 6.49 µM and 4.81 µM, respectively.
For `C=C(C)[C@@H]1CC[C@]2(C(=O)O)CC[C@]3(C)[C@H](CC[C@@H]4[C@@]5(C)CC[C@H](NC(=O)c6cnccn6)C(C)(C)[C@@H]5CC[C@]43C)[C@@H]12`, the IC50 (in [1]; in the experiment with HT-29; in [2]; with DU-145; with MDA-MB-231; in the experiment with 4T1) was above 25 µM each time. The IC50 in the experiment on T47D and in the experiment on MCF7 was above 25 µM in each case.
`C=C(C)[C@@H]1CC[C@]2(C(=O)O)CC[C@]3(C)[C@H](CC[C@@H]4[C@@]5(C)CC[C@H](NC(=O)C6CCCN6)C(C)(C)[C@@H]5CC[C@]43C)[C@@H]12` (stereo partly drawn): the IC50 in experiment [1] came out at 17.5 µM; with HT-29, 18.8 µM; in experiment [2], 20.3 µM; in the experiment on DU-145 it was 11 µM; with MDA-MB-231, 12.8 µM; with 4T1, 8.03 µM. In addition, the results for the IC50 with T47D and in the experiment with MCF7 were 11 µM and 15.2 µM, respectively.
Regarding `C=C(C)[C@@H]1CC[C@]2(C(=O)O)CC[C@]3(C)[C@H](CC[C@@H]4[C@@]5(C)CC[C@H](NC(=O)c6cnc(C)cn6)C(C)(C)[C@@H]5CC[C@]43C)[C@@H]12`, the IC50 (in [1]; with HT-29; in [2]; in the experiment on DU-145; with MDA-MB-231; with 4T1) was above 25 µM each time. In addition, the IC50 in the experiment on T47D and with MCF7 was above 25 µM throughout.
For `COc1cccc2c1C(=O)c1c(O)c3c(c(O)c1C2=O)C[C@@](O)(C(=O)CO)C[C@@H]3O[C@H]1C[C@H](N)[C@H](O)[C@H](C)O1` [DOXORUBICIN], the IC50 in experiment [3] stood at 9.26 µM; in experiment [4], 0.016 µM.
On to `C=C(C)[C@@H]1CC[C@]2(C(=O)O)CC[C@]3(C)[C@H](CC[C@@H]4[C@@]5(C)CC[C@H](NC(=O)c6cccnc6)C(C)(C)[C@@H]5CC[C@]43C)[C@@H]12`, for which the IC50 (in experiment [1]; in the experiment on HT-29; in [2]; in the experiment with DU-145; in the experiment with MDA-MB-231; with 4T1) was above 25 µM each time. The IC50 in the experiment with T47D and in the experiment on MCF7 was above 25 µM each time.
